Experimental data taken from paper PMC6868880 (ACS Omega, 2019).
In brackets after ≈: the same amount, converted by molar mass. Read-outs that look alike come from different tables or passages of the source. Each block holds one compound with its values, some of them ahead of it. Where no end group is shown, it is not given here.

Assays:
Trichophyton rubrum = experiment: MIC, filamentous fungi, Trichophyton rubrum; assay type: cell-based; details: ATCC28189, read-out: MIC Tr
Outline: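 T. rubrum ATCC 28189 was grown on potato dextrose agar, and inocula were prepared in RPMI 1640 medium. MIC was determined following CLSI M38-A2 for filamentous fungi.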

Escherichia coli = experiment: MIC determination against bacteria; assay type: cell-based; details: read-out: MIC Ec
Candida albicans [1] = details: cited from earlier work
human erythrocytes = details: cited from earlier work
Pseudomonas aeruginosa = experiment: MIC determination, Pseudomonas aeruginosa; assay type: cell-based; details: Table 5; Mueller Hinton broth, CLSI M7A9 with modifications, triplicate; ATCC 27853
Outline: (§1)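 Bacteria pre-cultured overnight at 37 °C/5% CO2 in culture medium as inoculum. MIC of test peptides determined by broth dilution in Mueller Hinton broth following CLSI M7A9 with modifications for bacteria. All tests run in triplicate.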

Candida parapsilosis = experiment: MIC, broth microdilution, Candida parapsilosis; assay type: cell-based; details: Table 5; CLSI M27-A3 with modifications, Lambert–Pearson plot; ATCC 22019
Outline: (§2)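 Yeasts were precultured in liquid YPD at 37 °C, 70 rpm, for 24 hours. MIC was determined by CLSI M27-A3 broth microdilution, modified for turbidimetric detection. The assay used MOPS-buffered RPMI 1640 without sodium bicarbonate, with cell density read at 600 nm. MIC was derived from a Lambert–Pearson plot of cell density.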

Candida albicans [2] = experiment: MIC, broth microdilution, Candida albicans; assay type: cell-based; details: Table 5; CLSI M27-A3 with modifications, Lambert–Pearson plot; ATCC 24433
Outline: as §2

Candida auris = experiment: MIC, broth microdilution, Candida auris; assay type: cell-based; details: Table 5; CLSI M27-A3 with modifications, Lambert–Pearson plot; DSMZ-No. 21092
Outline: as §2

rabbit erythrocytes = details: cited from earlier work
Listeria monocytogenes = experiment: MIC determination, Listeria monocytogenes; assay type: cell-based; details: Table 5; Mueller Hinton broth, CLSI M7A9 with modifications, triplicate; ATCC BAA-679/EGD-e
Outline: as §1

mammalian cell line = details: in vitro; cited from earlier work

MIC (Trichophyton rubrum): 0.125 µg/mL (≈ 0.135 µM)
Compound: C[C@@H]1[C@H](O)[C@@H](C)/C=C/C=C/C=C/C=C/C=C/C=C/C=C/[C@H](O[C@@H]2O[C@H](C)[C@@H](O)[C@H](N)[C@@H]2O)C[C@@H]2O[C@](O)(C[C@@H](O)C[C@@H](O)[C@H](O)CC[C@@H](O)C[C@@H](O)CC(=O)O[C@H]1C)C[C@H](O)[C@H]2C(=O)O [amphotericin B]

MIC (Escherichia coli): 0.195 µg/mL (≈ 0.559 µM)
Compound: CC1(C)S[C@@H]2[C@H](NC(=O)[C@H](N)c3ccccc3)C(=O)N2[C@H]1C(=O)O [ampicillin]

Compound: OC(Cn1cncn1)(Cn1cncn1)c1ccc(F)cc1F [fluconazole]
MIC (Candida albicans [1]; against Candida albicans): 8 to 16 µg/mL

Compound: SRSELIVHQRLF-NH2 [Cm-p5]
hemolytic activity (human erythrocytes): nonhemolytic
MIC Pseudomonas aeruginosa (Pseudomonas aeruginosa): >100 µg/mL
MIC C. parapsilosis (Candida parapsilosis): 32 µg/mL
MIC C. albicans (Candida albicans [2]): 10 µg/mL
MIC C. auris (Candida auris): 11 µg/mL
hemolytic activity (rabbit erythrocytes): nonhemolytic
MIC (Candida albicans [1]; against C. albicans, native peptide): 10 µg/mL
fungistatic action, concentration range (Candida albicans [1]; against Candida albicans): 10 to 40 µg/mL
MIC Listeria monocytogenes (Listeria monocytogenes): >100 µg/mL
toxicity against a mammalian cell line (mammalian cell line): did not exhibit any toxicity
